In data set [1] the test system is HUVEC. As to the kind of experiment: Induction of oxidative stress in human HUVEC cells assessed as increase in superoxide free radical production after 1 hr by DHE-based by fluorescence spectrophotometric analysis. The data set is classed as cell-based. In a few lines:
(§1)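 Cells were seeded at 10^5 per well and given graded compound concentrations for 1 h. They were then loaded with DHE or DCF probe for 30 min in the dark. Fluorescence was read immediately: DHE ex 540/em 600 nm; DCF ex 485/em 528 nm. Results were expressed as arbitrary units per 10^5 cells.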

Data set [2] has as its system HUVEC. Briefly: Induction of oxidative stress in human HUVEC cells assessed as increase in hydrogen peroxide free radical production after 1 hr by DCF-based fluorescence spectrophotometric analysis. The data set is classed as cell-based. An outline of the steps:
as §1

The test system of data set [3] is A-431. Briefly: Induction of oxidative stress in human A431 cells assessed as increase in superoxide free radical production after 1 hr by DHE-based by fluorescence spectrophotometric analysis. The format is functional, cell-based. In a few lines:
as §1

In data set [4] the test system is A-431. As to the kind of experiment: Induction of oxidative stress in human A431 cells assessed as increase in hydrogen peroxide free radical production after 1 hr by DCF-based fluorescence spectrophotometric analysis. The data set is classed as functional, cell-based. In a few lines:
as §1

A further data set deals with UACC-257. Briefly: Cytotoxicity against human UACC257 cells. The format is functional. The conditions noted are these: for TGI: read-out: pTGI (converted).
Data set [5] deals with MCF7. As to the kind of experiment: Induction of Cell cycle arrest in human MCF7 cells assessed as G2/M phase cells at IC50 concentration after 24 hrs by PI-staining based flow cytometric analysis (reference value: 13%). The format is functional. In a few lines:
(§2)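 MCF-7 cells (10^6) were treated for 24 h, with methanol as the vehicle control. Cells were fixed in cold 70% methanol at 4 °C for one day, washed with PBS, and permeabilized with 0.1% saponin in PBS. They were stained with propidium iodide plus RNase for 30 min. DNA content was read by flow cytometry, giving percentages of cells per cell-cycle phase.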

For data set [6], the system named is MCF7. As to the kind of experiment: Induction of Cell cycle arrest in human MCF7 cells assessed as S phase cells at IC50 concentration after 24 hrs by PI-staining based flow cytometric analysis (reference value: 19%). The data set is classed as functional. An outline of the steps: as §2
(Flow cytometry measures light scatter and fluorescence of single cells or particles in a stream.)

The test system of data set [7] is MCF7. As to the kind of experiment: Induction of Cell cycle arrest in human MCF7 cells assessed as G0/1 phase cells at IC50 concentration after 24 hrs by PI-staining based flow cytometric analysis (reference value: 68%). The data set is classed as functional. An outline of the steps:
as §2

Data set [8] has as its system MCF7. Briefly: Induction of oxidative stress in human MCF7 cells assessed as decrease in GSH level at 5 uM after 1 hr by DTNB assay relative to control. The format is functional. Further details: scale not given: the % may be the effect or the level left. In a few lines:
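MCF-7 cells (10^6) were treated for 1 h at 37 °C, trypsinized, and washed twice with cold PBS. GSH was extracted with chilled 5% metaphosphoric acid at 4 °C for 2 h, then the lysate was centrifuged. Supernatant was mixed with 0.2 M sodium phosphate pH 8.0 and 0.04 mM DTNB for 10 min at room temperature. Absorbance was read at 412 nm against a reagent blank, and GSH was quantified from a standard curve.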

Activity calls are given as the source filed them. The calls are words filed in the database; no cut-off is given here.

As a reminder, the GI50 is the concentration giving 50% growth inhibition. As a reminder, the LC50 is the concentration that kills 50% of the test population. With `CC1=C(SCCC(=O)OC(C[Se]C2=C(C)C(=O)c3ccccc3C2=O)C(=O)NCCCCCC(=O)OCc2ccccc2)C(=O)c2ccccc2C1=O` (centres undefined), the Activity entry in the data set on HUVEC [1] is “Non-toxic”. Besides, the Activity result with HUVEC [2] is given as “Non-toxic”. Moreover, the outcome in the data set on A-431 [3] was Active. The result in the data set with A-431 [4] was Active. Also, in the data set on UACC-257, growth was halved (GI50) at 3.47 µM, the LC50 was 34.7 µM and the TGI is 10 µM.
Regarding `CC1=C([Se]CC(OC(=O)[C@@H](CO)NC(=O)OC(C)(C)C)C(=O)NC(C)(C)C)C(=O)c2ccccc2C1=O` (some centres undefined), the Activity was 12% in the data set with MCF7 [5], 7.7% with MCF7 [6], 80% in the data set with MCF7 [7] and 59% with MCF7 [8]. In the data set on UACC-257, this compound showed a GI50 of 1.74 µM. Moreover, in the data set with UACC-257, the median lethal concentration (LC50) is 6.03 µM. Further, in the data set on UACC-257, the TGI is 3.24 µM.

The values above are taken from ChEMBL document CHEMBL2177069, “Novel peptidomimetic compounds containing redox active chalcogens and quinones as potential anticancer agents” (Eur J Med Chem, 2012).
